Activity, inhibition and Ki data for five compounds are collected here from ChEMBL document CHEMBL4610115, “Azidothymidine "Clicked" into 1,2,3-Triazoles: First Report on Carbonic Anhydrase-Telomerase Dual-Hybrid Inhibitors” (J Med Chem, 2020).

Activity calls are given as the source filed them. The calls are words filed in the database; no cut-off is given here.

One may read the Ki as the dissociation constant of the complex between target and ligand, obtained from inhibition or displacement. The low end stands for tighter binding, the high end for weaker binding.

One data set deals with HT-29. Nature of the data set: Effect on telomerase mRNA expression in human HT-29 cells at 20 uM incubated for 48 hrs by real-time RT-PCR analysis. It is filed as ADME, cell-based. Particulars: ht-29, 48 h. In outline:
(§1)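 PC3 and HT-29 cells were grown in RPMI-1640 with 10% FBS at 37 °C under 5% CO2, after mycoplasma testing. Cells were exposed to a final 20 μM for 48 h. hTERT mRNA was measured and normalized to 18S RNA, with standard curves from serial cDNA dilutions (1:40–1:320). Runs were done in quadruplicate; results are mean ± SEM, compared by Student's t-test.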
In general terms: Real-time PCR tracks product formation cycle by cycle.

Data set [1] has as its target Telomerase reverse transcriptase (Homo sapiens) (UniProt O14746). Kind of data set: Inhibition of telomerase in human PC3 cells at 20 uM incubated for 48 hrs by TRAP assay. The following applies: PC-3. It is filed as cell-based. In a few lines:
(§2)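 Mycoplasma-tested PC3 or HT-29 cells in RPMI-1640/10% FBS were exposed to a final 20 μM for 48 h. Cells were lysed in CHAPS/glycerol Tris buffer (pH 7.5), and 5 μg extract protein was used for TS-primer elongation (30 min, 37 °C) followed by CX-primer/Taq PCR for 30 cycles. Products were run on 12% nondenaturing PAGE with SYBR Green I densitometry. Quadruplicate; mean ± SEM; t-test.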

For data set [2] the target is unchanged. Kind of data set: Inhibition of telomerase in human HT-29 cells at 20 uM incubated for 48 hrs by TRAP assay. It is filed as cell-based. In a few lines: as §2
Another data set concerns PC-3. Kind of data set: Effect on telomerase mRNA expression in human PC3 cells at 20 uM incubated for 48 hrs by real-time RT-PCR analysis. Type of data set: ADME, cell-based. The following applies: pc-3, 48 h. In a few lines:
as §1

The target in another data set is Carbonic anhydrase 9 (Homo sapiens, UniProt Q16790). Nature of the data set: Inhibition of human CA9 pre-incubated for 15 mins by stopped flow CO2 hydrase assay.

Sequence of Telomerase reverse transcriptase (Homo sapiens) (O14746 whole entry): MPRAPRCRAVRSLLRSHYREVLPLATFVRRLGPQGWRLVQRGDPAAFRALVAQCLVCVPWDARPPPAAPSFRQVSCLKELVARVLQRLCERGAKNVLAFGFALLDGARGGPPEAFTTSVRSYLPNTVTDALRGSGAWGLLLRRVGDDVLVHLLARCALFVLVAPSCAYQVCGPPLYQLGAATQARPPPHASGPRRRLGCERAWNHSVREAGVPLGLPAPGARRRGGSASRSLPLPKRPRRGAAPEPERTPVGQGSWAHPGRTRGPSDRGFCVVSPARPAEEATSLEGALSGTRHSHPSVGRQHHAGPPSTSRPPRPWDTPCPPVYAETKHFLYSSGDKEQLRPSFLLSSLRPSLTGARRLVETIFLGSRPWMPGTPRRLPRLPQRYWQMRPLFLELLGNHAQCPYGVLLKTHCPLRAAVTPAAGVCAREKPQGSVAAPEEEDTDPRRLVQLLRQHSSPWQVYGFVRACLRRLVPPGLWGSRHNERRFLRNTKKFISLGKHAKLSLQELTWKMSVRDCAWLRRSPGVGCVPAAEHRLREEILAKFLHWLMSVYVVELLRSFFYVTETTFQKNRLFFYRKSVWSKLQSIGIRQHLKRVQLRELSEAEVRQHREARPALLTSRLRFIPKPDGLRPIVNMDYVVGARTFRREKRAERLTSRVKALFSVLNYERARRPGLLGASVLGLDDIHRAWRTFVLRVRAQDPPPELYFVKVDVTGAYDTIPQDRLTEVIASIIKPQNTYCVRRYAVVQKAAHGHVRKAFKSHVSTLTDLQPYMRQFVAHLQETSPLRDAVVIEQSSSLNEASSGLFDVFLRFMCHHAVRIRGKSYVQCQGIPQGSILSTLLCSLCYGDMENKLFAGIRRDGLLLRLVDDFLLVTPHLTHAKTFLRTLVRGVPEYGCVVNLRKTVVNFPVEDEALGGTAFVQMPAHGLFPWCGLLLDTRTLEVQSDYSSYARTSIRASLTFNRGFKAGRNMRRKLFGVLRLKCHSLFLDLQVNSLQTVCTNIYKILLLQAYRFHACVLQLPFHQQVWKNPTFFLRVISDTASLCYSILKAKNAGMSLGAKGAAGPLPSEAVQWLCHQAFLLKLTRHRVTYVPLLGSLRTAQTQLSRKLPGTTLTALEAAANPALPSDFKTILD

Turning to `Cc1cn([C@H]2C[C@H](n3cc(COc4ccc(S(N)(=O)=O)cc4)nn3)[C@@H](CO)O2)c(=O)[nH]c1=O`, the Activity entry with HT-29 and in the data set on PC-3 was “Non-Toxic” in each case. Also, the inhibition entry in data set [1] and in data set [2] was “Active” throughout.
Consider `Cc1cn([C@H]2C[C@H](n3cc(COC(=O)c4ccc(S(N)(=O)=O)cc4)nn3)[C@@H](CO)O2)c(=O)[nH]c1=O`, for which the Activity entry with HT-29 and in the data set on PC-3 was “Non-Toxic” throughout. The inhibition result in data set [1] and in data set [2] was “inactive” each time.
For the compound `Cc1cn([C@H]2C[C@H](n3cc(C[Se]c4ccc(NC(=S)Nc5cccc(S(N)(=O)=O)c5)cc4)nn3)[C@@H](CO)O2)c(=O)[nH]c1=O`, the Activity result with HT-29 and in the data set on PC-3 was “Non-Toxic” in each case. The inhibition result in data set [1] and in data set [2] was “Active” throughout.
In the case of `Cc1cn([C@H]2C[C@H](n3cc(CNC(=O)c4ccc(S(N)(=O)=O)cc4)nn3)[C@@H](CO)O2)c(=O)[nH]c1=O`, the Activity entry with HT-29 and with PC-3 was “Non-Toxic” each time. The inhibition result in data set [1] and in data set [2] was “inactive” throughout.
With `Cc1cn([C@H]2C[C@H](n3cc(COC(=O)c4ccc(Cl)c(S(N)(=O)=O)c4)nn3)[C@@H](CO)O2)c(=O)[nH]c1=O`, the Ki on Carbonic anhydrase 9 was determined as 240 nM.
